Measured values reported in ChEMBL document CHEMBL4400525, “Toward a treatment of diabesity: In vitro and in vivo evaluation of uncharged bromophenol derivatives as a new series of PTP1B inhibitors” (Eur J Med Chem, 2019).
Calls of active or inactive are those of the source. No cut-off for these calls is given here.

Key:
[1] = target: T1, Tyrosine-protein phosphatase non-receptor type 1 (Homo sapiens, UniProt P18031); test: Inhibition of GST-fused PTP1B catalytic domain (1 to 321 residues) (unknown origin) expressed in Escherichia coli using pNPP as substrate measured after 30 mins by spectrophotometric method
T1 sequence (P18031 whole entry): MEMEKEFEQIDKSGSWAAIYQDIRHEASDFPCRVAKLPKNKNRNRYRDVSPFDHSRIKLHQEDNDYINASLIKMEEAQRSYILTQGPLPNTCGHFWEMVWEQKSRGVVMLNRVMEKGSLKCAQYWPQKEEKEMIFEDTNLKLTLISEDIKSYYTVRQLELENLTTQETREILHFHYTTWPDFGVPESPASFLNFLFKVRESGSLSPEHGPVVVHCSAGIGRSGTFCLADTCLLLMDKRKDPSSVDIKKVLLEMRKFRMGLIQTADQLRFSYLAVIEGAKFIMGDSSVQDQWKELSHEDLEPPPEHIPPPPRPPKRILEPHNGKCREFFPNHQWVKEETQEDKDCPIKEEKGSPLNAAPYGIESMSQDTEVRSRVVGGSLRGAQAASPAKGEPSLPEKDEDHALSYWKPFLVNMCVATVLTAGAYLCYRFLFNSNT

[2] = target: T2, Tyrosine-protein phosphatase non-receptor type 11 (Homo sapiens, UniProt Q06124); test: Inhibition of SHP2 (unknown origin)
T2 sequence (Q06124 whole entry): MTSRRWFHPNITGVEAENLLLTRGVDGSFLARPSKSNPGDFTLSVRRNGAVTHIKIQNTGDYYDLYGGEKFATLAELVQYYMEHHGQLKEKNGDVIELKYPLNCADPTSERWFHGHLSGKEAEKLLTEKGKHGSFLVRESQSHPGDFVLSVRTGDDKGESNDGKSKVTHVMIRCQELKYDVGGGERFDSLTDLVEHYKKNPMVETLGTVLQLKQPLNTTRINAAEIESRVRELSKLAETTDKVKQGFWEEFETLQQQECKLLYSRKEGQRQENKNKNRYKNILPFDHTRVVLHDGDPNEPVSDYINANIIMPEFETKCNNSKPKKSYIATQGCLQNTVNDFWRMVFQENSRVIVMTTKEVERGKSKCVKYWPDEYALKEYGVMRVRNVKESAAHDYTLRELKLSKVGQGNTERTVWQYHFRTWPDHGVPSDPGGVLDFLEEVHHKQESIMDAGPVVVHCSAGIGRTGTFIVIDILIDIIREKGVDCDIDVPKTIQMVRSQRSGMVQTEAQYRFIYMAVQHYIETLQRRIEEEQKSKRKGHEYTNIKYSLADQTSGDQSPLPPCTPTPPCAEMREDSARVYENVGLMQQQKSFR

[3] = species: Homo sapiens; test: Selectivity ratio of IC50 for SHP1 (unknown origin) to IC50 for GST-fused PTP1B catalytic domain (1 to 321 residues) (unknown origin) expressed in Escherichia coli
[4] = target: T3, Tyrosine-protein phosphatase non-receptor type 1 (Mus musculus) (UniProt P35821); test: Inhibition of PTP1B in mouse C2C12 cells assessed as suppression of PA-induced insulin resistance by measuring increase in insulin-mediated IRS1 phosphorylation at Y632 residue preincubated for 1 hr followed by palmitic acid stimulation for 16 hrs and subsequent insulin addition measured after 30 mins by Western blot analysis; assay type: cell-based
T3 sequence (whole entry): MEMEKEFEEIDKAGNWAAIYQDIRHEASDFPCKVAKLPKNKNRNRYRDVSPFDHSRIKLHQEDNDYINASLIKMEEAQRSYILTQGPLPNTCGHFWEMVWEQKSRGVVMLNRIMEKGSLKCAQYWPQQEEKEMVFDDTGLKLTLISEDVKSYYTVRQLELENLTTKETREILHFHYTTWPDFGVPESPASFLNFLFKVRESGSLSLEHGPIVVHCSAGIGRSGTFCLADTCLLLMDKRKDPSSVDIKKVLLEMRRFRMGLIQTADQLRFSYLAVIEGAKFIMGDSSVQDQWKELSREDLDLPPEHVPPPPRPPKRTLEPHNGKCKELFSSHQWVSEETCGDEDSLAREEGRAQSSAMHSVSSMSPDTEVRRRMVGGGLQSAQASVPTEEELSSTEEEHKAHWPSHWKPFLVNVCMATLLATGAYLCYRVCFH

[5] = tested on: Mus musculus; test: Antiobesity activity in BKS db mouse assessed as decrease in water intake at 100 mg/kg, po administered once daily for 5 weeks; assay type: functional, organism-based
Outline: (§1)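 Diabetic BKS db mice, n = 8 per group, were given 100 mg/kg/day orally for five weeks. Vehicle- and metformin-treated db mice and vehicle-treated BKS mice served as controls. Food intake, water intake and body weight were followed weekly, and abdominal fat pads were weighed at the end. Values are mean ± SEM.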

[6] = tested on: Mus musculus; test: Antiobesity activity in BKS db mouse assessed as decrease in body weight at 100 mg/kg, po administered once daily for 5 weeks relative to control; assay type: functional; set-up: scale not given: the % may be the effect or the level left; outline: as §1
[7] = Acute toxicity in Kunming mouse assessed as visual toxic effect at 500 to 2000 mg/kg, po administered as single dose measured for 1 week; assay type: organism-based; settings: in vivo, 168 h
[8] = Sub-acute toxicity in Kunming mouse assessed as behavioral changes at 1000 mg/kg, po administered once daily for 14 days measured during compound dosing; assay type: organism-based; settings: in vivo, 336 h
[9] = Sub-acute toxicity in Kunming mouse assessed as structural changes in heart at 1000 mg/kg, po administered once daily for 14 days measured 24 hrs post last dose by gomori staining based histological analysis; assay type: organism-based; settings: in vivo
Outline: (§2)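 After 14 days of oral dosing at 1000 mg/kg body wt per day, with vehicle-treated controls, liver, heart, kidney and lung sections were Gomori-stained. Sections were examined for histological structure and cell size.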

[10] = Sub-acute toxicity in Kunming mouse assessed as effect on liver size at 1000 mg/kg, po administered once daily for 14 days measured 24 hrs post last dose by gomori staining based histological analysis; assay type: organism-based; settings: in vivo; outline: as §2
[11] = Sub-acute toxicity in Kunming mouse assessed as effect on lung size at 1000 mg/kg, po administered once daily for 14 days measured 24 hrs post last dose by gomori staining based histological analysis; assay type: organism-based; settings: in vivo; outline: as §2
[12] = tested on: Mus musculus; test: Antidiabetic activity in BKS db mouse assessed as reduction in blood glucose level at 100 mg/kg, po administered once daily for 5 weeks measured up to three weeks during compound dosing by glucometry

CCOc1ccc(Oc2ccc(-c3cnc(-c4cc(O)c(O)c(Br)c4Br)o3)cc2)cc1
IC50 [1]: 0.19 µM | IC50 [2]: > 36.8 µM | Ratio IC50 [3]: 20 to 200 | inhibition [4]: Dose-dependent effect | Activity [5]: inactive | Activity [6]: 15% | Activity [7]: Non-Toxic | Activity [8]: Non-Toxic | Activity [9]: Non-Toxic | Activity [10]: Non-Toxic | Activity [11]: Non-Toxic | Activity [12]: inactive
